The record followed here is PMC5028280 (Neuropharmacology, 2016).

Structures are written as SMILES. Bounds are passed on as bounds.

The target in data set [1] is T1, 5-HT2B (Homo sapiens, UniProt P41595). Kind of data set: NIMH PDSP secondary binding assay, 5-HT2B.
Another data set deals with GABA: PBR (Rattus norvegicus, UniProt P16257). Put plainly: NIMH PDSP secondary binding assay, PBR. The arrangement: species or system human.
The target of data set [2] is T1, 5-HT2B. Put plainly: 5-HT2B antagonism functional assay. It counts as cell-based.
The next data set has as its target hERG (Homo sapiens, UniProt Q12809). Kind of data set: hERG channel assay. It counts as cell-based. On the technique in general: hERG is a cardiac potassium channel; its block is linked to QT prolongation.
Data set [3] deals with male ICR mice. Put plainly: Functional observational battery. In kind it is in vivo, mouse. To be noted: i.v. In a few lines: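 Male ICR mice, each given one dose only, n=6 per dose; housed at 20–22°C on a 12-h light/dark cycle with food ad libitum. Approach and startle after observer interference were scored as categorical measures. Each compound's vehicle group was pooled into one vehicle group, and each dose was compared with it. Tests: Fisher's exact (categorical), Kruskal-Wallis (ordinal), one-way ANOVA (continuous).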

For data set [4], the system named is male ICR mice. Put plainly: FOB, cannabinoid receptor antagonism of 3 mg/kg JWH-018 effects. It counts as in vivo, mouse. The note with it: 3 mg/kg JWH-018 i.v. alone, or co-administration of 3 mg/kg rimonabant i.p.
In a further data set the test system is male C57/Bl6J mice. Kind of data set: Drug discrimination, mice trained to discriminate 0.3 mg/kg JWH-018 from vehicle. It counts as in vivo, mouse.
Setting [5] is: CNS Excitability domain, ↑ increase vs vehicle, ---- no significant effect.
The mark [6] stands for this setting: Muscle tone/Equilibrium domain, categorical, ---- no significant effect.
Where [7] appears, read: Sensorimotor Reactivity domain, categorical, ---- no significant effect.

T1 sequence (P41595 whole entry): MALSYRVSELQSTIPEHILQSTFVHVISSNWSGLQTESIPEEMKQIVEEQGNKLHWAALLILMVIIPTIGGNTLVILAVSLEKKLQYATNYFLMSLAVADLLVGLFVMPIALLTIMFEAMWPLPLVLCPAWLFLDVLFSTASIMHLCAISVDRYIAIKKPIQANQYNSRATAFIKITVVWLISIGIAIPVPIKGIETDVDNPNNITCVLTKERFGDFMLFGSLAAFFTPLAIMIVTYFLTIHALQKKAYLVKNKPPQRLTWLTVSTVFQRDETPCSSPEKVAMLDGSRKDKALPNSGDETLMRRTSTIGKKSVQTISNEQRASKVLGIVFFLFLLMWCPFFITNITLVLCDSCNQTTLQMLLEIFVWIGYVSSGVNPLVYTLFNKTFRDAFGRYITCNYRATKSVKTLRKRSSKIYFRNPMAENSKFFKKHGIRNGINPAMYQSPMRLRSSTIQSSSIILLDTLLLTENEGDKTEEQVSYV
Chain of hERG (Q12809 whole entry): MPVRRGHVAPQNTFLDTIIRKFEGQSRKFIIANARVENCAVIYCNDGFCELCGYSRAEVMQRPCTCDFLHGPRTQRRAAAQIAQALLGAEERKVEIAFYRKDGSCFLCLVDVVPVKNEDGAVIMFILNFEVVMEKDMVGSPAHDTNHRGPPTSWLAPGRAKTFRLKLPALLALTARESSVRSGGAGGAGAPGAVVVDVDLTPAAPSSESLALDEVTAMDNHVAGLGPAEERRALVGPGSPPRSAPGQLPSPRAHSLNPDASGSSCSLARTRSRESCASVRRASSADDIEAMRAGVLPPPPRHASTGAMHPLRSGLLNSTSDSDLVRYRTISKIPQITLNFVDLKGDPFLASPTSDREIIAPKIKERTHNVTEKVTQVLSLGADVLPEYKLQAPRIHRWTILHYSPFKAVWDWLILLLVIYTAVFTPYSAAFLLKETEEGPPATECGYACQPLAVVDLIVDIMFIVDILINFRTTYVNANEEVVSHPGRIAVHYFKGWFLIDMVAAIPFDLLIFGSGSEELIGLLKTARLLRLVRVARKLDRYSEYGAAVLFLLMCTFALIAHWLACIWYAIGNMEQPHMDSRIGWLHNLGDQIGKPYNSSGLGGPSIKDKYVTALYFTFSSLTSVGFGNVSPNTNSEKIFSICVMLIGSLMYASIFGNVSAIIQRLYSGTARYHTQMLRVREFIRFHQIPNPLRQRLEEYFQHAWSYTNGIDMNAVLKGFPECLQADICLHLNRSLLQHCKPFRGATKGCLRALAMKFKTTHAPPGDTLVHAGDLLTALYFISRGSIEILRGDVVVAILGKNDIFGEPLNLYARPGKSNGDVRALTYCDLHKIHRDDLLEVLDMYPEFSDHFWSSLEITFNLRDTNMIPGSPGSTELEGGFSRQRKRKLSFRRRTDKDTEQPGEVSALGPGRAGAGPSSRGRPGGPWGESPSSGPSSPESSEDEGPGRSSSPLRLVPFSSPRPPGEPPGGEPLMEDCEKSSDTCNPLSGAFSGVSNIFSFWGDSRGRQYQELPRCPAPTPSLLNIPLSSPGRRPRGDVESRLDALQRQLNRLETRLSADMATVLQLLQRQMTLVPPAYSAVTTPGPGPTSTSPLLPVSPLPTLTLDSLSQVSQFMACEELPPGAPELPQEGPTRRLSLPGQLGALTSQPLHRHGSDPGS
Chain of GABA: PBR (P16257 whole entry): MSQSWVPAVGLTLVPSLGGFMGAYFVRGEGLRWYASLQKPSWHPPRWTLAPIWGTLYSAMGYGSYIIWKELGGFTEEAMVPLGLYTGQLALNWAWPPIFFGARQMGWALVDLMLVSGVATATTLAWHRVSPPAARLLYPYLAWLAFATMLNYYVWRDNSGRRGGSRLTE

As to `CCCCCn1cc(C(=O)c2cccc3ccccc23)c2ccccc21` [JWH-018, 1-pentyl-3-(1-naphthoyl)indole], the affinity on 5-HT2B [1], expressed as Ki, was 0.316 µM. The compound also registered a Ki at GABA: PBR of 0.673 µM. Besides, the IC50 against 5-HT2B [2] amounted to 33.2 µM. Also, the Emax on 5-HT2B [2] (read-out: 5-HT2B Antagonism Emax) stood at 100%. The compound further had an EC50 on hERG of 236 µM. The Emax on hERG (human, stably transfected cell line expressing hERG channels) was 100%. At hERG (inhibition of hERG channels, mean of 3 replicates), the “hERG Channels Emax” value is on record as “Full efficacy”. Besides, in the data set with male ICR mice [3] (CNS Activity domain, ↓ decrease vs vehicle, N = 6/dose), the “FOB Home cage activity: doses with significant differences vs vehicle” value was “↓ (0.1-3) mg/kg”. Moreover, in the data set on male ICR mice [3] (setting [5]), the “FOB Clonus: doses with significant differences vs vehicle” value is “↑ (0.3) mg/kg”, the “FOB Tail elevation: doses with significant differences vs vehicle” value is “↑ (1) mg/kg” and the “FOB Tonus: doses with significant differences vs vehicle” value is recorded as “↑ (1) mg/kg”. In addition, in the data set on male ICR mice [3] (setting [6]), the “FOB Forelimb placing: doses with significant differences vs vehicle” value is on record as “(3) mg/kg”, the “FOB Gait: doses with significant differences vs vehicle” value is recorded as “(0.1-3) mg/kg”, the “FOB Muscle tone: doses with significant differences vs vehicle” value is on record as “(0.1-3) mg/kg” and the “FOB Posture: doses with significant differences vs vehicle” value is on record as “(0.1-3) mg/kg”. Besides, in the data set with male ICR mice [3] (setting [7]), the “FOB Approach response: doses with significant differences vs vehicle” value is on record as “(0.3-3) mg/kg” and the “FOB Startle response: doses with significant differences vs vehicle” value was “(3) mg/kg”. Besides, in the data set with male ICR mice [4], the “Muscle tone in FOB antagonism study” value is given as “Hypertonia”. The “Responding on the JWH-018-associated lever at the training dose” value in the data set on male C57/Bl6J mice (0.3 mg/kg JWH-018) is reported as > 85%. Moreover, the “Response rates compared to vehicle” value in the data set on male C57/Bl6J mice (1 mg/kg JWH-018, 10 mg/kg THC, JWH-073 across the dose range tested) is recorded as “significantly decreased response rates”. In the data set with male C57/Bl6J mice (percentage of responses on JWH-018-associated lever, i.p.), the “Substitution for the 0.3 mg/kg JWH-018 training dose” value was “fully and dose-dependently substituted”.

The Ki is a dissociation constant, usually derived from enzyme kinetics or from competition with a known ligand. A high value points to weaker binding. One may read the IC50 as the concentration that gives 50% inhibition. A low value points to higher potency. Usually Emax stands for the maximal effect, on the per cent scale that the assay sets. Usually EC50 stands for the concentration needed to bring the measured effect to its halfway point. A higher EC50 goes with a less potent agent.
